ChEMBL document CHEMBL3872262, “Synthesis of novel C4-benzazole naphthalimide derivatives with potent anti-tumor properties against murine melanoma” (Bioorg Med Chem, 2017)
Calls of active or inactive are those of the source. No cut-off for these calls is given here.

Tests used:
[1] = Cytotoxicity against mouse B16F10 cells measured after 2 days by MTS assay; details: B16-F10, 48 h
[2] = system: Mus musculus; assay: Toxicity in C57BL/6 mouse assessed as change in body weight at 2 mg/kg, ip administered daily for 9 days measured during compound dosing; assay type: organism-based; details: in vivo, 216 h
In short: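 Female C57BL/6 mice, n=5/group, given 2 mg/kg ip daily in 5% DMSO vehicle, with a vehicle control group. Body weights recorded on set days over a 9-day study.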

[3] = organism: Homo sapiens; assay: Inhibition of topoisomerase 2 (unknown origin) assessed as DNA intercalation at 10 uM using supercoiled pHOT-1 DNA as substrate measured after 30 mins by agarose gel electrophoresis
In short: (§1)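 Topoisomerase II drug screening kit. Supercoiled pHOT-1 plasmid incubated with topoisomerase II enzyme plus compound at 37 °C for 30 min, with 100 μM etoposide as positive control. Stopped with 10% SDS, then proteinase K for 15 min at 37 °C. Run on 1% agarose gel, stained with EtBr and viewed under UV.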

[4] = system: B16-F10; assay: Antitumor activity against mouse B16F10 cells implanted in C57BL/6 mouse assessed as reduction in lung metastasis at 2 mg/kg, ip administered daily for 1 to 14 days by microscopic method; assay type: functional, organism-based
In short: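 Female C57BL/6 mice, 6–8 weeks old, injected via tail vein with 2x10^5 B16F10 cells on day 0. Dosing 2 mg/kg ip daily on days 1–14, in 5% DMSO vehicle, with a vehicle control group. Total black lung nodules counted under microscopy on day 14, n=11/group.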

[5] = organism: Homo sapiens; assay: Inhibition of topoisomerase 2 (unknown origin) assessed as DNA intercalation at 100 uM using supercoiled pHOT-1 DNA as substrate measured after 30 mins by agarose gel electrophoresis; in short: as §1

Compound | IC50 [1] [µM] | Activity [2] | inhibition [3] | Activity [4] | inhibition [5]
CN(C)CCN1C(=O)c2cccc3cc(N)cc(c23)C1=O [AMONAFIDE] | 6.7 | – | – | – | –
CN(C)CCN1C(=O)c2cccc3c(-c4nc5ccccc5o4)ccc(c23)C1=O | 7.8 | Non-Toxic | Active | Active | –
CN(C)CCN1C(=O)c2cccc3c(-c4nc5ccccc5s4)ccc(c23)C1=O | 4.5 | Non-Toxic | Active | Active | Active
